Values after ≈ are worked out from the molar mass of the structure shown.
Columns and labels:
Assay type in all cases: functional
[1] = test system: Saccharomyces cerevisiae; assay: Antifungal activity against Saccharomyces cerevisiae MY2214 after 48 hrs
In short: (§1)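 Broth microdilution MIC in microtiter format. Organisms grown in Synthetic Complete defined medium. Log-phase cells adjusted by A600 to an initial inoculum absorbance of 0.0014. […] Growth inhibition scored at 24 and 48 h, with visual endpoints.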

[2] = test system: Aspergillus fumigatus; assay: Antifungal activity against Aspergillus fumigatus MF5668 after 48 hrs; in short: as §1
[3] = test system: Candida albicans; assay: Antifungal activity against Candida albicans MY1055 after 48 hrs; conditions: MY1055, 48 h; in short: as §1
[4] = test system: Cryptococcus neoformans; assay: Antifungal activity against Cryptococcus neoformans MY2062 after 48 hrs; in short: as §1
[5] = test system: Candida albicans; assay: Antifungal activity against Candida albicans MY1055 after 48 hrs in presence of 10% bovine serum albumin; conditions: MY1055, 48 h
In short: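 Microtiter broth dilution MIC in Synthetic Complete medium with 10% bovine serum albumin added. Log-phase inoculum set by A600 to an absorbance of 0.0014. Titration started at 256 µg/mL. Cells grown 48 h and endpoints read visually.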

MIC [1] [µg/mL]	MIC [2] [µg/mL]	MIC [3] [µg/mL]	MIC [4] [µg/mL]	MIC [5] [µg/mL]	Structure (SMILES)
32 (≈ 47.3 µM)	64 (≈ 94.6 µM)	16 (≈ 23.6 µM)	4 (≈ 5.91 µM)	128	CC(=O)O[C@@H]1C[C@]2(CO)[C@H]3CCC4=C5C(=O)C[C@@H](C(C)C)[C@@]5(C)CC[C@@]4(C)[C@]3(C)CC[C@H]2C(C)(C)[C@H]1O[C@@H]1O[C@H](CO)[C@@H](O)[C@H](O)[C@H]1O [HYALODENDROSIDE B]
128 (≈ 181 µM)	> 256	128 (≈ 181 µM)	> 256	128	CC(=O)O[C@@H]1C[C@]2(CO)[C@H]3CCC4=C5C(=O)CC6[C@H](C)CO[C@@H](O)C56CC[C@@]4(C)[C@]3(C)CC[C@H]2C(C)(C)[C@H]1O[C@@H]1O[C@H](CO)[C@@H](O)[C@H](O)[C@H]1O (stereo not given in full) [HYALODENDROSIDE A]

Structure (SMILES)	MIC [1] [µg/mL]	MIC [2] [µg/mL]	MIC [3] [µg/mL]	MIC [4] [µg/mL]	MIC [5] [µg/mL]
C[C@@H]1[C@H](O)[C@@H](C)/C=C/C=C/C=C/C=C/C=C/C=C/C=C/[C@H](O[C@@H]2O[C@H](C)[C@@H](O)[C@H](N)[C@@H]2O)C[C@@H]2O[C@](O)(C[C@@H](O)C[C@@H](O)[C@H](O)CC[C@@H](O)C[C@@H](O)CC(=O)O[C@H]1C)C[C@H](O)[C@H]2C(=O)O [AMPHOTERICIN B]	0.25 (≈ 0.271 µM)	1 (≈ 1.08 µM)	0.5 (≈ 0.541 µM)	0.25 (≈ 0.271 µM)	0.25
